The results in this text go back to ChEMBL document CHEMBL1133734, “Synthesis and evaluation of nitroheterocyclic phosphoramidates as hypoxia-selective alkylating agents” (2000).

One experiment deals with B16. Put plainly: Tested in vitro for cytotoxicity against B16 murine melanoma cells. Format: functional, Mus musculus. A digest of the protocol: (§1)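 Clonogenic assay. Cells were suspended in unsupplemented medium at 2-30 000 cells/mL and exposed 2 h at 37 °C, 5% CO2 to 1-400 µM drug (final), with the top dose chosen to give >99% kill. Drug stocks were made in medium or ethanol. After washing, cells were plated at 2-3 dilutions. Colonies of ≥50 cells were stained with crystal violet at 8 days (B16) or 14 days (MCF-7). LC99 was taken by linear regression of log surviving fraction vs concentration.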

Experiment [1] deals with HT-29. The experiment in a line: Tested in vitro for cytotoxicity against HT-29 human colon carcinoma cells under aerobic condition. Type of experiment: functional. A digest of the protocol: (§2)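 HT-29 colon cells were grown in α-MEM with 10% FBS and given a 4-h drug exposure under aerobic or hypoxic conditions in a clonogenic assay run in duplicate. The top dose was chosen to give >99% kill. LC99 (1% colony survival versus untreated controls) was taken by linear regression of log surviving fraction vs drug concentration.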

In experiment [2] the test system is HT-29. The experiment in a line: Tested in vitro for cytotoxicity against HT-29 human colon carcinoma cells under hypoxic condition. Format: functional. A digest of the protocol:
as §2

Another experiment deals with MCF7-CP. Put plainly: Tested in vitro for cytotoxicity against MCF-7/CP 4-hydroperoxycyclophosphamide-resistant human breast cancer cells. Type of experiment: functional. Put shortly: as §1
For a further experiment, the system named is MCF7. The experiment in a line: Tested in vitro for cytotoxicity against MCF-7/WT wild-type human breast cancer cells. Type of experiment: functional. Put shortly:
as §1

A short description of experiment [3]: Ratio of lethal conc. under aerobic to hypoxic condition in HT-29 cells. Type of experiment: functional. A digest of the protocol: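 HT-29 hypoxic selectivity. Aerobic and hypoxic LC99 values (concentration cutting clonogenic survival by 2 log units) come from the log-linear portion of each survival curve after 4-h drug treatment, assayed in duplicate. The ratio is aerobic LC99 over hypoxic LC99.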

For the molecule `O=[N+]([O-])c1ccc(COP(=O)(N(CCCl)CCCl)N(CCCl)CCCl)o1`, the LC99 stood at 9.3 µM in the experiment on B16; 12 µM in the experiment on HT-29 [1]; 3.4 µM in the experiment with HT-29 [2]; 22 µM in the experiment on MCF7-CP; 20 µM with MCF7. In addition, the Ratio in experiment [3] is 3.5.
Take `CN(C)c1cc(COP(N)(=O)N(CCBr)CCBr)sc1[N+](=O)[O-]` (stereo not drawn): the LC99 in the experiment with B16 is 52 µM; in the experiment with HT-29 [1] it was 180 µM; in the experiment with HT-29 [2], 8.9 µM; in the experiment on MCF7-CP, 110 µM; in the experiment with MCF7 it was 88 µM. Also, the Ratio in experiment [3] is given as 20.
Consider `O=[N+]([O-])c1ccc(COP(=O)(N(CCBr)CCBr)N(CCBr)CCBr)s1`, for which the LC99 with B16 worked out at 1.1 µM; in the experiment on MCF7-CP, 1.9 µM; in the experiment on MCF7 it was 2.4 µM.
For `Cn1c(COP(=O)(N(CCBr)CCBr)N(CCBr)CCBr)ccc1[N+](=O)[O-]`, in that order: 14 µM, 51 µM and 57 µM.
On to `Cn1c([N+](=O)[O-])cnc1COP(=O)(N(CCCl)CCCl)N(CCCl)CCCl`, for which the LC99 with B16 is 150 µM; in the experiment on HT-29 [1], greater than 600 µM; with HT-29 [2], 28 µM; in the experiment with MCF7-CP it was greater than 600 µM; in the experiment with MCF7, greater than 600 µM. In addition, the Ratio in experiment [3] is on record as greater than 20.
Consider `O=[N+]([O-])c1ccc(COP(=O)(N(CCBr)CCBr)N(CCBr)CCBr)o1`, for which the LC99 in the experiment with B16 was 1.7 µM; in the experiment with MCF7-CP, 2.3 µM; with MCF7 it was 1.9 µM.
Consider `O=P1(N(CCCl)CCCl)NC(OO)CCO1` (stereo not drawn) [PERFOSFAMIDE], for which the LC99 in the experiment with B16 was determined as 11 µM; in the experiment with MCF7-CP, 145 µM; with MCF7, 14 µM.
The matching figures for `Cn1c(COP(=O)(N(CCCl)CCCl)N(CCCl)CCCl)ccc1[N+](=O)[O-]`: 70 µM, 245 µM and 205 µM.
`NC(=O)c1cc(COP(N)(=O)N(CCBr)CCBr)sc1[N+](=O)[O-]` (stereo not drawn): the LC99 in the experiment on B16 stood at 1.4 µM; in the experiment on HT-29 [1], 0.73 µM; with HT-29 [2] it was 0.33 µM; with MCF7-CP, 1.5 µM; in the experiment with MCF7, 1.6 µM. In addition, in experiment [3], the Ratio was found to be 2.2.
Take `O=P(OCc1ccco1)(N(CCCl)CCCl)N(CCCl)CCCl`: the figures for the LC99 in the experiment on B16, in the experiment with MCF7-CP and in the experiment on MCF7 were 53 µM, 230 µM and 300 µM, respectively.
For `O=P(OCc1cccs1)(N(CCCl)CCCl)N(CCCl)CCCl`, in that order: 120 µM, 205 µM and 211 µM.
For `O=[N+]([O-])c1ccc(COP(=O)(N(CCCl)CCCl)N(CCCl)CCCl)s1`, the LC99 with B16 was found to be 5.1 µM; in the experiment on HT-29 [1] it was 10.8 µM; with HT-29 [2] it was 6.2 µM; in the experiment with MCF7-CP, 6.5 µM; in the experiment on MCF7, 7.9 µM. For the same molecule, in experiment [3], the Ratio was found to be 1.7.
On to `NP(=O)(OCc1cc(Br)c([N+](=O)[O-])s1)N(CCBr)CCBr` (stereo not drawn), for which the LC99 with B16 is 0.44 µM; in the experiment on HT-29 [1], 0.91 µM; in the experiment on HT-29 [2], 0.25 µM; in the experiment with MCF7-CP it was 1.3 µM; in the experiment with MCF7, 0.62 µM. Further, in experiment [3], the Ratio came out at 3.6.
On to `N#Cc1cc(COP(N)(=O)N(CCBr)CCBr)sc1[N+](=O)[O-]` (stereo not drawn), for which the LC99 in the experiment with B16 was 0.45 µM; in the experiment on HT-29 [1], 0.62 µM; in the experiment with HT-29 [2], 0.22 µM; in the experiment with MCF7-CP, 0.24 µM; in the experiment with MCF7, 0.11 µM. For the same molecule, the Ratio in experiment [3] amounted to 2.8.
